# Experimental data reported in ChEMBL document CHEMBL1154907, “Synthesis and preclinical evaluations of 2-(2-fluorophenyl)-6,7-methylenedioxyquinolin-4-one monosodium phosphate (CHM-1-P-Na) as a potent antitumor agent” (J Med Chem, 2010).
# The source made the active and inactive calls. The rule behind the calls is not given here.
# Columns and labels:
# [1] = Growth inhibition of human HBC5 cells by SRB assay; format: functional
# Method in brief: (§1)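 Human cancer cell panel; five concentrations from 10^-4 to 10^-8 M; growth measured by sulforhodamine B colorimetric method; GI50, TGI and LC50 derived from computer-analysed dose-response curves.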
# MDA-MB-231 = assay: Growth inhibition of human MDA-MB-231 cells by SRB assay; format: functional; method in brief: as §1
# U-251 = assay: Growth inhibition of human U251 cells by SRB assay; format: functional
# Method in brief: (§2)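 Cancer cell panel; growth measured by sulforhodamine B colorimetric method across five concentrations from 10^-4 to 10^-8 M; GI50, TGI and LC50 derived from computer-analysed dose-response curves.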
# SF-295 = assay: Growth inhibition of human SF295 cells by SRB assay; format: functional; method in brief: as §2
# SNB-75 = assay: Growth inhibition of human SNB75 cells by SRB assay; format: functional; method in brief: as §2
# SNB-78 = assay: Growth inhibition of human SNB78 cells by SRB assay; format: functional; method in brief: as §2
# KM12 = assay: Growth inhibition of human KM12 cells by SRB assay; format: functional; method in brief: as §1
# HT-29 = assay: Growth inhibition of human HT-29 cells by SRB assay; format: functional; method in brief: as §1
# HCT-116 = assay: Growth inhibition of human HCT116 cells by SRB assay; format: functional; method in brief: as §1
# NCI-H23 = assay: Growth inhibition of human NCI-H23 cells by SRB assay; format: functional; method in brief: as §1
# NCI-H522 = assay: Growth inhibition of human NCI-H522 cells by SRB assay; format: functional; method in brief: as §1
# A549 = assay: Growth inhibition of human A549 cells by SRB assay; format: functional; method in brief: as §1
# OVCAR-3 [2] = assay: Growth inhibition of human OVCAR-3 cells by SRB assay; format: functional; method in brief: as §1
# OVCAR-4 = assay: Growth inhibition of human OVCAR4 cells by SRB assay; format: functional; method in brief: as §1
# OVCAR-8 = assay: Growth inhibition of human OVCAR8 cells by SRB assay; format: functional; method in brief: as §1
# ACHN = assay: Growth inhibition of human ACHN cells by SRB assay; format: functional; method in brief: as §1
# St-4 = assay: Growth inhibition of human St-4 cells by SRB assay; format: functional; method in brief: as §2
# MKN-45 = assay: Growth inhibition of human MKN45 cells by SRB assay; format: functional; method in brief: as §1
# DU-145 = assay: Growth inhibition of human DU145 cells by SRB assay; format: functional; method in brief: as §1
# [3] = Cmax in CD1 mouse at 10 mg/kg, ip; format: ADME, organism-based; set-up: dose 10 mg/kg, route intraperitoneal; details: in vivo
# Method in brief: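 Male CD-1 (Crl.) mice (22-24 g), single 10 mg/kg dose. Prodrug in 9% NaHCO3/water (1 mg/mL) given iv by tail vein or po by gavage after 4 h fast; parent given ip in cremophor/DMSO/saline 20/5/75 (2 mg/mL). Plasma sampled to 27 h, three mice per time point, acetonitrile precipitation, LC-MS/MS (ESI positive); parameters from mean plasma concentrations.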
# [4] = Tmax in CD1 mouse at 10 mg/kg, ip; format: ADME, organism-based; set-up: dose 10 mg/kg, route intraperitoneal; details: in vivo
# Method in brief: (§3)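 Male CD-1 (Crl.) mice, 22-24 g, single 10 mg/kg ip bolus of parent drug in cremophor/DMSO/saline (20/5/75, v/v; 2 mg/mL, 5 mL/kg). Blood sampled at 0, 5, 15, 30 min, 1, 1.5, 2, 4, 6, 9, 24, 27 h, three mice per time point. Plasma extracted with acetonitrile, analysed by LC-MS/MS. Parameters calculated from mean plasma concentrations.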
# [5] = Half life in CD1 mouse at 10 mg/kg, ip; format: ADME, organism-based; set-up: dose 10 mg/kg, route intraperitoneal; details: in vivo; method in brief: as §3
# MAO-A = MAO-A (Homo sapiens, UniProt P21397); assay: Inhibition of human MAO-A at 10 uM by enzyme assay
# Method in brief: (§4)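 Commercial spectrum screen of enzyme assays under standard protocols; percent inhibition tested at 10 μM; IC50 determined for targets showing significant inhibition at that concentration; SEM given where multiple independent determinations.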
# [6] = biological target: Cathepsin D (Homo sapiens) (UniProt P07339); assay: Inhibition of human cathepsin D at 10 uM by enzyme assay; method in brief: as §4
# [7] = biological target: Cathepsin E (Homo sapiens) (UniProt P14091); assay: Inhibition of human cathepsin E at 10 uM by enzyme assay; method in brief: as §4
# [8] = biological target: Mitogen-activated protein kinase 10 (Homo sapiens) (UniProt P53779); assay: Inhibition of human JNK3 at 10 uM by enzyme assay; method in brief: as §4
# SK-OV-3 [9] = assay: Cell cycle arrest in human SKOV3 cells assessed as accumulation of cells with G2/M DNA at 10 uM after 36 hrs by propidium iodide-based flow cytometry; format: functional
# Method in brief: (§5)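 SKOV-3 cells (DMEM/F-12, 10% fetal calf serum) treated with 10 μM for 6, 12, 24, 36 or 48 h; trypsinized, PBS-washed, fixed in 70% ice-cold ethanol overnight at -20 °C, RNase A treated, propidium iodide stained; DNA content by flow cytometry, phase percentages and hypodiploid fraction scored.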
# SK-OV-3 [10] = assay: Cell cycle arrest in human SKOV3 cells assessed as increase in accumulation of hypodiploid cells at 10 uM after 48 hrs by propidium iodide-based flow cytometry; format: functional; method in brief: as §5
# SK-OV-3 [11] = assay: Induction of mitotic arrest in human SKOV3 cells assessed as microtubule disruption at 10 uM after 24 hrs by SDS-PAGE; format: functional, cell-based
# OVCAR-3 [12] = assay: Antitumor activity against human OVCAR-3 cells xenografted in nude mouse assessed as increase in lifespan of organism at 200 mg/kg, ip administered in Q7D x 3 schedule relative to control; format: functional; details: route intraperitoneal
# OVCAR-3 [13] = assay: Antitumor activity against human OVCAR-3 cells xenografted in nude mouse assessed as increase in lifespan of organism at 134 mg/kg, ip administered in Q7D x 3 schedule relative to control; format: functional; details: route intraperitoneal
# Pepsin A (Sus scrofa) = Pepsin A (Sus scrofa) (UniProt P00791); assay: Inhibition of pig pepsin at 10 uM by enzyme assay; method in brief: as §4
# Pepsin A (Sus scrofa), sequence (P00791 60-385 limits assumed): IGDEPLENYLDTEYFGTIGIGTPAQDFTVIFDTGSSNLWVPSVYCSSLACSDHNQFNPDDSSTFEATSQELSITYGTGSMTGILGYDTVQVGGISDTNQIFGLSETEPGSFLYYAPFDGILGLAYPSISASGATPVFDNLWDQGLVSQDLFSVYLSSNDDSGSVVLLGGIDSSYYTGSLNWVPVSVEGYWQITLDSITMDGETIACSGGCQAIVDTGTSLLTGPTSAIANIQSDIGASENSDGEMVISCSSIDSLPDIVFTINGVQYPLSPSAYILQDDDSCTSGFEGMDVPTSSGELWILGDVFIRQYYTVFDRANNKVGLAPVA
# Cathepsin D (Homo sapiens), sequence (P07339 65-162 limits assumed): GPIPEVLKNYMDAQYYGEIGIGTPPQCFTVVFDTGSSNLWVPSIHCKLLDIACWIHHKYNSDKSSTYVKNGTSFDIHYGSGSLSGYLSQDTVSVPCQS
# Cathepsin D (Homo sapiens), sequence (P07339 169-412 limits assumed): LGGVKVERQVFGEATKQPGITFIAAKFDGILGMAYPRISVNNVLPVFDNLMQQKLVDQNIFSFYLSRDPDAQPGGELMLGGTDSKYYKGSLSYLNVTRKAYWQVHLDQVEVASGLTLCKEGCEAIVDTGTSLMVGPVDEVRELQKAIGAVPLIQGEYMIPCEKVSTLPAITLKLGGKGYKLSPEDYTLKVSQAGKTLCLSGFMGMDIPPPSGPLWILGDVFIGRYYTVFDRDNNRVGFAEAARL
# MAO-A, sequence (P21397 whole entry): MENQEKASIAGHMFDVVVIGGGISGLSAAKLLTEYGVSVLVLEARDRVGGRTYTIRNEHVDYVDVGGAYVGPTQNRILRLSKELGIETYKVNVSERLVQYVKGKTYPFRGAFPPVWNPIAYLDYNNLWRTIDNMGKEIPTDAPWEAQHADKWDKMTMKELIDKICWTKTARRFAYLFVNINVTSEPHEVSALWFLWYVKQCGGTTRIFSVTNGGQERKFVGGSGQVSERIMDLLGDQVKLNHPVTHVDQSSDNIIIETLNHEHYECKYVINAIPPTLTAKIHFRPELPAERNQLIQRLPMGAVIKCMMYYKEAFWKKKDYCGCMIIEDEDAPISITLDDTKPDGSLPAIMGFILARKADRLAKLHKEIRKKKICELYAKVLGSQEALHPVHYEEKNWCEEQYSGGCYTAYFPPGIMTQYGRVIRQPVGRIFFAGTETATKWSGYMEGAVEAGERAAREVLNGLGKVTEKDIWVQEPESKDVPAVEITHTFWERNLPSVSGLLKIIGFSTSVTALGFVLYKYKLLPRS
# Mitogen-activated protein kinase 10 (Homo sapiens), sequence (P53779 whole entry): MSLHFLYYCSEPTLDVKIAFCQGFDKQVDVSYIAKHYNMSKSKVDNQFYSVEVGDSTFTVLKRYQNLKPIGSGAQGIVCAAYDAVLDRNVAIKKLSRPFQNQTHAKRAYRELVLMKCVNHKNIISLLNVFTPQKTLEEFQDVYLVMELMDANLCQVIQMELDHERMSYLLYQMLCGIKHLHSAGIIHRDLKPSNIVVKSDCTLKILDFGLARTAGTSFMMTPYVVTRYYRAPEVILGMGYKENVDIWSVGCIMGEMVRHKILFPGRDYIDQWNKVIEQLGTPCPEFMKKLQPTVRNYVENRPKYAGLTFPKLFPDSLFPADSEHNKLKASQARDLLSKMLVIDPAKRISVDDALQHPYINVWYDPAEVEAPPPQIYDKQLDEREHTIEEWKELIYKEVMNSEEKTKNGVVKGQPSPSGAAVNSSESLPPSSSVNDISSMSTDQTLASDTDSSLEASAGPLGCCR
# Cathepsin E (Homo sapiens), sequence (P14091 whole entry): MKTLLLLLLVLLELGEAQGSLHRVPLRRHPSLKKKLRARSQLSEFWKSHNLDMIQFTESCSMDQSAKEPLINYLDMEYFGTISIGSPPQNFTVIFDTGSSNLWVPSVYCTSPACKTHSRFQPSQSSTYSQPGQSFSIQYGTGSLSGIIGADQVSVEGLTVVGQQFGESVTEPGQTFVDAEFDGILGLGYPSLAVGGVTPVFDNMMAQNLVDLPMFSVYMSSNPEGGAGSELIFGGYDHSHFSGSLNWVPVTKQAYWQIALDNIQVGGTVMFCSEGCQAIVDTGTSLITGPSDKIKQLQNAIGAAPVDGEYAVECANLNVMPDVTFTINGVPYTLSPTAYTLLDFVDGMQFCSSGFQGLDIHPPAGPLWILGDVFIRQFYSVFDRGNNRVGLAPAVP
smiles,measurement,setting,value
O=c1cc(-c2ccccc2F)[nH]c2cc3c(cc12)OCO3,GI50,[1]; HBC5,0.776 µM
same,CC50,"[1]; HBC5, read-out: pLC50 (converted)",> 100 µM
same,TGI,"[1]; HBC5, read-out: pTGI",> 100 µM
same,GI50,MDA-MB-231; MDA-MB-231,0.155 µM
same,CC50,"MDA-MB-231; MDA-MB-231, read-out: pLC50 (converted)",> 100 µM
same,TGI,"MDA-MB-231; MDA-MB-231, read-out: pTGI (converted)",52.5 µM
same,GI50,U-251; U-251,0.0692 µM
same,CC50,"U-251; U-251, read-out: pLC50 (converted)",> 100 µM
same,TGI,"U-251; U-251, read-out: pTGI (converted)",18.2 µM
same,GI50,SF-295; SF-295,0.115 µM
same,CC50,"SF-295; SF-295, read-out: pLC50 (converted)",> 100 µM
same,TGI,"SF-295; SF-295, read-out: pTGI (converted)",52.5 µM
same,GI50,SNB-75; SNB-75,20 µM
same,CC50,"SNB-75; SNB-75, read-out: pLC50 (converted)",> 100 µM
same,TGI,"SNB-75; SNB-75, read-out: pTGI",> 100 µM
same,GI50,SNB-78; SNB-78,0.219 µM
same,CC50,"SNB-78; SNB-78, read-out: pLC50 (converted)",> 100 µM
same,TGI,"SNB-78; SNB-78, read-out: pTGI (converted)",12 µM
same,GI50,KM12; KM12,0.0676 µM
same,CC50,"KM12; KM12, read-out: pLC50 (converted)",> 100 µM
same,TGI,"KM12; KM12, read-out: pTGI",> 100 µM
same,GI50,HT-29; HT-29,0.309 µM
same,CC50,"HT-29; HT-29, read-out: pLC50 (converted)",> 100 µM
same,TGI,"HT-29; HT-29, read-out: pTGI (converted)",1.2 µM
same,GI50,HCT-116; HCT-116,0.0646 µM
same,CC50,"HCT-116; HCT-116, read-out: pLC50 (converted)",> 100 µM
same,TGI,"HCT-116; HCT-116, read-out: pTGI",> 100 µM
same,GI50,NCI-H23; NCI-H23,1.17 µM
same,CC50,"NCI-H23; NCI-H23, read-out: pLC50 (converted)",> 100 µM
same,TGI,"NCI-H23; NCI-H23, read-out: pTGI",> 100 µM
same,GI50,NCI-H522; NCI-H522,0.0603 µM
same,CC50,"NCI-H522; NCI-H522, read-out: pLC50 (converted)",> 100 µM
same,TGI,"NCI-H522; NCI-H522, read-out: pTGI (converted)",0.562 µM
same,GI50,A549; A549,0.692 µM
same,CC50,"A549; A549, read-out: pLC50 (converted)",> 100 µM
same,TGI,"A549; A549, read-out: pTGI",> 100 µM
same,GI50,OVCAR-3 [2]; OVCAR-3,7.08 µM
same,CC50,"OVCAR-3 [2]; OVCAR-3, read-out: pLC50 (converted)",> 100 µM
same,TGI,"OVCAR-3 [2]; OVCAR-3, read-out: pTGI",> 100 µM
same,GI50,OVCAR-4,0.0282 µM
same,CC50,OVCAR-4; read-out: pLC50 (the source's name) (converted),0.513 µM
same,TGI,OVCAR-4; read-out: pTGI (converted),0.0646 µM
same,GI50,OVCAR-8; OVCAR-8,0.162 µM
same,CC50,"OVCAR-8; OVCAR-8, read-out: pLC50 (converted)",> 100 µM
same,TGI,"OVCAR-8; OVCAR-8, read-out: pTGI (converted)",0.794 µM
same,GI50,ACHN,0.389 µM
same,CC50,ACHN; read-out: pLC50 (converted),> 100 µM
same,TGI,ACHN; read-out: pTGI,> 100 µM
same,GI50,St-4; St-4,6.61 µM
same,CC50,"St-4; St-4, read-out: pLC50 (converted)",> 100 µM
same,TGI,"St-4; St-4, read-out: pTGI (converted)",93.3 µM
same,GI50,MKN-45; MKN-45,0.0575 µM
same,CC50,"MKN-45; MKN-45, read-out: pLC50 (converted)",> 100 µM
same,TGI,"MKN-45; MKN-45, read-out: pTGI",> 100 µM
same,GI50,DU-145; DU-145,0.0501 µM
same,CC50,"DU-145; DU-145, read-out: pLC50 (converted)",> 100 µM
same,TGI,"DU-145; DU-145, read-out: pTGI (converted)",0.562 µM
same,Cmax,[3],155 ng/mL
same,Tmax,[4],0.3 h
same,half-life,[5],7.3 h
same,inhibition at 10 µM,MAO-A,52%
same,inhibition,[6],27%
same,inhibition,[7],12%
same,inhibition,[8],55%
same,Activity,SK-OV-3 [9],Active
same,Activity,SK-OV-3 [10],Active
same,Activity,SK-OV-3 [11],Active
same,Activity,OVCAR-3 [12],124%
same,Activity,OVCAR-3 [13],133%
same,inhibition,Pepsin A (Sus scrofa),85%
